Screening data: PubChem BioAssay, several laboratories
WT yeast gro inh: growth inhibition of WT yeast, mitochondrial fusion screen; AID 1362; inhibition, % at 10 µM; 2.1% of 190,000 active; mitochondrial fusion phenotypic screen, WT strain; in the data active = inhibition above about 58%; tested in S. cerevisiae
RAM network inh: yeast RAM network inhibition; S. cerevisiae dse1pr::URA3 reporter, 5-FOA growth OD615, 2 d; analog-sensitive cbk1-as2 kinase mutant strain; inhibition, % at 50 µM; 1.8% of 190,000 active;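 active = inhibition above a set limit, 3 SD over mean compound inhibition, cut at about 8.4% in these data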;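 note: inhibition rescues growth on 5-FOA so higher OD means more RAM inhibition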
L major viab: Leishmania major promastigote growth inhibition; 9% of 200,000 active; inhibition, % at 10 µM; Leishmania major promastigotes, resazurin fluorescence viability; in the data active = inhibition above about 50%;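 note: promastigotes grown with compound for 44 hours at 28 °C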
ABCB1 inh: human ABCB1 inhibition, ABCG2 as counter-screen. P08183. inhibition, % at 6.6 µM. CCRF-Adr cells, JC-1 efflux, flow cytometry. 0.067% of 190,000 active; in the data active = inhibition above about 40%;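 note: higher value means more JC-1 retained so stronger ABCB1 efflux block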
ABCG2 block: human ABCG2 inhibition, ABCB1 as counter-screen; Q9UNQ0; IgMXP3 cells, JC-1 efflux, flow cytometry; inhibition, % at 6.6 µM; 0.1% of 190,000 active; AID 1325;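 active = inhibition above 80%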
Target sequence (Q9UNQ0 whole entry, looked up): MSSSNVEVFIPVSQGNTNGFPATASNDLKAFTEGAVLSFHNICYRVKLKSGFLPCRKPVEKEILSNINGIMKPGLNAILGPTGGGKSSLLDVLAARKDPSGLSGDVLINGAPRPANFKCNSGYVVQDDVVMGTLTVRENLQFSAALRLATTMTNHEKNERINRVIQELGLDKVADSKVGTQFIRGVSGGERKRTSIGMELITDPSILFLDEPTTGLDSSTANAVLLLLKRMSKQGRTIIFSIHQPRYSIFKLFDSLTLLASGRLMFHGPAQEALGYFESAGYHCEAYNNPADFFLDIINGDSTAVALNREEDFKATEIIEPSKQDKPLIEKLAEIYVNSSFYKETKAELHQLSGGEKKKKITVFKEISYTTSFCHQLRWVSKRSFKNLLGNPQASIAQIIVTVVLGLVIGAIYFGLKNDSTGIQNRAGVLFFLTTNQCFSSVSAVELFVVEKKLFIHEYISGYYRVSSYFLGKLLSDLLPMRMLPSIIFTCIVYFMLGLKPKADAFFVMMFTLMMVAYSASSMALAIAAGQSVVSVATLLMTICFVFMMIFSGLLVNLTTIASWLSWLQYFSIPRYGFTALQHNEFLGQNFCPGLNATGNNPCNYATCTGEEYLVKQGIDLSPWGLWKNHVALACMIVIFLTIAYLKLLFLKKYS
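Test system: IgMXP3 (ABCG2) plus far-red-tagged CCRF-Adr (ABCB1) cells. Reagent: JC-1 dye as substrate. Timing: 10 min exposure at 25 °C with rotation, no wash. Measured by: flow cytometric JC-1 green MFI at 530 nm. Read-out: percent efflux inhibition, scaled nicardipine 100% to DMSO 0%. Control set: nicardipine and DMSO wells.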
A number is an active result; – = inactive; · = no result shown. Most compounds without a hit are left out; they make up all but 12% or so of the library.

SMILES	WT yeast gro inh	RAM network inh	L major viab	ABCB1 inh	ABCG2 block
O=C(Nc1ccc([N+](=O)[O-])cc1)Nc1ccc(OC(F)F)c(Cl)c1	84.1	–	99.2	–	86.2
COc1ccc(NC(=S)NC(NC(=O)c2ccccc2Cl)C(Cl)(Cl)Cl)c([N+](=O)[O-])c1 (centres undefined)	–	–	–	–	–
Cc1ccc(SCc2ccc(C(=O)Nc3ccccc3C(=O)NC(C)C)cc2)cc1	–	9.1	–	–	–
CC(NC(=O)COC(=O)Cc1ccccc1[N+](=O)[O-])c1ccccc1 (centres undefined)	–	–	60	–	–
CCC(C)C(NC(C)=O)C(=O)NC(=O)NC(c1ccccc1)c1ccccc1 (centres undefined)	–	–	–	–	–
CCN(CC)S(=O)(=O)c1cccc(C(=O)Nc2cccc(C)c2)c1	–	–	62	–	–
Cc1onc(-c2c(F)cccc2Cl)c1C(=O)OCC(=O)c1c(N)n(C)c(=O)n(C)c1=O	–	–	76	–	–
O=C(N/N=C/c1ccc[nH]1)c1ccc(Cl)cc1	–	–	–	–	–
CC(C)C(=O)Nc1ccc([N+](=O)[O-])cc1Br	–	–	–	–	–
Cc1ccc(C(=O)c2oc3nc(C)cc(C)c3c2N)cc1	–	–	64.4	–	–
CN(C)c1cc[n+](CC(=O)c2ccc(Br)cc2)cc1	–	–	–	–	–
COc1ccc(C2C(C#N)=C(N)N(c3sc4c(c3C#N)CCCC4)C3=C2C(=O)CC(C)(C)C3)cc1OC (centres undefined)	–	–	–	–	–
C=CCn1c(SCC(=O)O)nc2sc(CC)cc2c1=O	–	–	–	–	–
COc1cccc(C2C(C(=O)c3cc4ccccc4o3)=C(O)C(=O)N2CCN(C)C)c1OC (centres undefined)	·	·	–	·	·
CCNC(=O)C(=O)NCc1ccncc1	–	–	–	–	–
COc1ccccc1-c1nc(-c2ccccc2)[nH]c(=O)c1C#N	–	–	–	–	–
CCCn1c(=N)n(CCOCCOCCn2c(=N)n(CCC)c3ccccc32)c2ccccc21	·	·	88	·	·
Cc1ccc(O)c(C(=O)c2cnc3c(c2)c(-c2ccc(F)cc2)c(C#N)c(=O)n3C)c1	–	–	52.3	–	–
CCOC(=O)C1(Cc2ccccc2)CCN(Cc2cnn(C(C)C)c2)CC1	–	–	–	–	–
Cc1ccc(NC(=O)CSc2nnc(-c3cnccn3)n2Cc2ccco2)cc1	–	–	–	–	–
O=C1NC(=S)N/C1=C/c1cccc([N+](=O)[O-])c1	–	–	–	–	–
O=C(NCC(c1cccs1)N1CCOCC1)c1ccc(Cl)c([N+](=O)[O-])c1 (centres undefined)	–	–	–	–	–
CCN(CC)C(=O)CN(c1ccc(Cl)cc1)S(=O)(=O)c1ccccc1	–	–	89.6	–	–
Cc1nn(Cc2ccc(F)cc2)c(C)c1NC(=O)c1cnn2c1NC(c1ccccc1)CC2C(F)(F)F (centres undefined)	–	–	73	–	–
CN(C)CCCN(C(=O)COc1ccc(Cl)cc1)c1nc2c(F)cccc2s1	–	–	–	–	–
SMILES	WT yeast gro inh	RAM network inh	L major viab	ABCB1 inh	ABCG2 block
COC(=O)[C@@]1(Cc2ccc(F)cc2)[C@H]2c3cc(C(=O)N4CCCC4)n(Cc4ccc(C(F)(F)F)nc4)c3C[C@H]2CN1C(=O)c1ccccc1	–	–	87.3	–	–
Cc1ccc(-c2nnc(Nc3ccc4c(c3)OCO4)c3ccccc23)cc1S(=O)(=O)NC(C)C	–	–	91.4	–	–
CCCCCC(=O)NC(=S)Nc1ccc2oc(=O)ccc2c1	–	–	–	–	–
COc1ccc(CN2C3CCCC2CC(NC(=O)Nc2cccc(C)c2)C3)cc1 (centres undefined)	–	–	90.2	–	–
CC(NC(=O)C(C)N1C(=O)C2C3CC(C(Br)C3Br)C2C1=O)c1ccccc1 (centres undefined)	–	–	82.4	–	–
O=C(c1cccc([N+](=O)[O-])c1)n1nc(-c2ccccc2)nc1NCc1ccccc1	–	9.7	–	–	–
Cc1nn(C)cc1C(C)Nc1nc2nonc2nc1N1CCCCC1 (centres undefined)	–	–	–	–	–
Cc1ccc(C(=O)NCc2n[nH]c(=S)n2-c2ccccc2)cc1[N+](=O)[O-]	–	–	–	–	–
O=c1cc(CSc2nc3ccccc3c(=O)[nH]2)c2ccc(O)cc2o1	–	–	–	–	–
COc1ccccc1N1CCN(C(c2ccccc2)c2nnnn2CCc2ccccc2)CC1 (centres undefined)	–	–	64.2	–	–
Cc1ccc2[nH]c(=O)c(CNS(=O)(=O)c3ccccc3)c(-c3ccccc3)c2c1	–	–	–	–	–
Cc1cc(C(=O)Nc2sc3c(c2C#N)CCC3)no1	–	–	–	–	–
CC1CN(CC(O)COC(c2ccccc2)c2ccccc2)CC(C)O1 (centres undefined)	–	–	85.5	–	–
Cc1nn(-c2nc3ccccc3[nH]2)c(=O)c2ccccc12	90.5	–	–	–	–
Fc1ccc(CNC(=S)Nc2ccc(OC(F)F)cc2)cc1	–	–	63	–	–
COc1ccccc1NC(=O)Cc1csc(N)n1	–	–	–	–	–
CCN(CC)CCCNC(=O)c1cc2c(Cl)nc3ccccc3c2s1	–	–	98.2	–	–
COc1cc(CNCCN2CCOCC2)ccc1OCc1ccc(Cl)cc1	–	–	94	–	–
O=C(CON=C1c2ccccc2-c2ccccc21)NC12CC3CC(CC(C3)C1)C2	–	–	–	–	–
O=C(Nn1cc(C(=O)Nc2ccccc2F)c2ccccc2c1=O)c1cnccn1	–	–	73.7	–	–
COc1cccc(C(=O)OCC(=O)NCCc2ccccc2)c1OC	·	–	–	–	–
COc1cc(CNCC(O)c2ccccc2)ccc1OCc1ccc(Cl)nc1 (centres undefined)	–	–	100	–	–
Oc1ccc(NCc2cccc(OCc3ccccc3)c2)cc1	–	–	–	–	–
Cc1ccsc1C(=O)N1CCC(N2CCC(C(=O)NCC3CCCO3)CC2)CC1 (centres undefined)	–	–	–	–	–
COc1cc(NC(=O)c2ccc(C)cc2)c(OC)cc1NC(=O)CN1CCCCC1	–	–	62.3	–	–
COc1cc(Cl)c(C)cc1NC(C)C(=O)Nc1cc(C(F)(F)F)ccc1N1CCOCC1 (centres undefined)	65	–	–	–	–
CCOc1ncccc1C(=O)OCC(=O)c1ccc(C)c(C)c1	–	–	–	–	–
CCC(C)n1c(SCC(=O)NC(=O)Nc2ccc3c(c2)OCCO3)nc2ccccc2c1=O (centres undefined)	–	–	86	–	–
O=C(NCc1ccc2c(c1)OCO2)C1CCC(=O)N1C1CCCC1 (centres undefined)	–	–	–	–	–
